Test results as given in ChEMBL document CHEMBL1144257, “5-Chloroindoloyl glycine amide inhibitors of glycogen phosphorylase: synthesis, in vitro, in vivo, and X-ray crystallographic characterization” (Bioorg Med Chem Lett, 2005).
pIC50: −log10 of the molar value.

Assays:
[1] = test system: SK-HEP1; assay: Inhibitory concentration against human SK-Hep-1 cells (hepatoma cell line); assay type: functional, cell-based
Method in brief: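 SK-HEP-1 cells carrying pre-labeled ¹⁴C-glycogen, with phosphorylase activated by forskolin. Glycogenolysis is the ¹⁴C-glycogen (dpm) difference between basal and forskolin-treated cells. Inhibition is expressed as percent of forskolin-induced glycogenolysis in DMSO controls. IC50 from a 6-point curve (0.1–30μM), triplicate points, mean of ≥2 independent experiments where repeated.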

[2] = target: T1, Glycogen phosphorylase, liver form (Homo sapiens, UniProt P06737); assay: Inhibitory concentration against glycogen phosphorylase
T1 sequence (P06737 whole entry): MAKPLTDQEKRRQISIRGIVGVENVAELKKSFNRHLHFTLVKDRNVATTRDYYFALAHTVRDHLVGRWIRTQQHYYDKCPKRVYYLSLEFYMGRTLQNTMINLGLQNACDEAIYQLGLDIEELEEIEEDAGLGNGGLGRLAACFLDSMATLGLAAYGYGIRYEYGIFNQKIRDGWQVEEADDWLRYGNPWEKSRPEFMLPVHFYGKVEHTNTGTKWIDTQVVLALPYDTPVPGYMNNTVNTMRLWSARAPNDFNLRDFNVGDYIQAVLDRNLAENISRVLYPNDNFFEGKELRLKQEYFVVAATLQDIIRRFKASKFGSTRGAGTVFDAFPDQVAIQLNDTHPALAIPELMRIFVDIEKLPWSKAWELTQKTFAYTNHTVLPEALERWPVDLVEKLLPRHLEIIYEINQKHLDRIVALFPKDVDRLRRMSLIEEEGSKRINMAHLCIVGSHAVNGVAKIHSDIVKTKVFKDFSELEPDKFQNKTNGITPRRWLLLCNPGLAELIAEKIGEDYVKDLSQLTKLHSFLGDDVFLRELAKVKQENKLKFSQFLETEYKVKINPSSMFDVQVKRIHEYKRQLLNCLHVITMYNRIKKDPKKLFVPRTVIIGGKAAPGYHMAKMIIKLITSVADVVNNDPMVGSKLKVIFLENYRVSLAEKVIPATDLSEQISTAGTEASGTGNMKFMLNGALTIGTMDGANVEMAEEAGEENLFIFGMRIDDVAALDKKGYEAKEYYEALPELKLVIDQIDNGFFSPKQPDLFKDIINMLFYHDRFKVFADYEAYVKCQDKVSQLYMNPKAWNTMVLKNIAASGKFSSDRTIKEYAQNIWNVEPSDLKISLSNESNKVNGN

[3] = test system: Mus musculus; assay: In-vivo minimum effective dose (MED) for reduction of plasma glucose in mouse after 3 hours; assay type: functional; details: read-out: MED
Method in brief: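 Fed diabetic ob/ob mice, oral dosing in neat PEG400, starting at […] and then at successively lower doses. Plasma glucose measured 3h post-dose. Lowering is expressed as percent decrease versus vehicle-treated controls within the same experiment, with significance by unpaired t-test on group mean glucose. MED is the lowest dose giving reduction.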

pIC50 [1]	pIC50 [2]	Structure (SMILES)	minimal effective dose [3]
5.82	6.70	COCCN(C(=O)CNC(=O)c1cc2cc(Cl)ccc2[nH]1)C1CCCC1	> 10 mg/kg
5.24	6.26	O=C(NCC(=O)N(CCO)CC1CCCO1)c1cc2cc(Cl)ccc2[nH]1 (stereo not drawn)	
	5.96	O=C(NCC(=O)N(CCO)Cc1cccnc1)c1cc2cc(Cl)ccc2[nH]1	
	5.80	NCCN(C(=O)CNC(=O)c1cc2cc(Cl)ccc2[nH]1)C1CCCC1	
	5.82	O=C(NCC(=O)N(CCN1CCOCC1)C1CCCC1)c1cc2cc(Cl)ccc2[nH]1	
5.92	6.33	CN(CC1CC1)C(=O)CNC(=O)c1cc2cc(Cl)ccc2[nH]1	
6.00	6.77	CN(C(=O)CNC(=O)c1cc2cc(Cl)ccc2[nH]1)C1CCC1	
5.85	6.68	CC(CCO)N(C(=O)CNC(=O)c1cc2cc(Cl)ccc2[nH]1)C1CCCC1 (stereo not drawn)	
5.30	6.47	O=C(NCC(=O)N(CCO)C1CCSC1)c1cc2cc(Cl)ccc2[nH]1 (stereo not drawn)	
6.31	6.82	CCCN(CCO)C(=O)CNC(=O)c1cc2cc(Cl)ccc2[nH]1	> 25 mg/kg
5.89	7.27	O=C(NCC(=O)N(CC(O)CO)C1CCCC1)c1cc2cc(Cl)ccc2[nH]1 (stereo not drawn)	10 mg/kg
	< 5.00	CN(CCc1ccccc1)C(=O)CNC(=O)c1cc2cc(Cl)ccc2[nH]1	
4.72	6.60	CN(C(=O)CNC(=O)c1cc2cc(Cl)ccc2[nH]1)C1CCN(C=O)C1 (stereo not drawn)	
4.85	6.37	O=C(NCC(=O)N(CCO)Cc1ncc[nH]1)c1cc2cc(Cl)ccc2[nH]1	
	5.68	CN(C(=O)CNC(=O)c1cc2cc(Cl)ccc2[nH]1)C1CCC(O)CC1 (stereo not drawn)	
< 4.52	6.02	O=C(NCC(=O)N(CCO)C1CCCCCCCCCCC1)c1cc2cc(Cl)ccc2[nH]1	
	5.80	O=C(NCC(=O)N(CCOCc1ccccc1)C1CCCC1)c1cc2cc(Cl)ccc2[nH]1	
5.15	6.68	CN(C(=O)CNC(=O)c1cc2cc(Cl)ccc2[nH]1)c1ccccc1	
5.60	6.49	O=C(NCC(=O)N(CCO)Cc1ccccc1)c1cc2cc(Cl)ccc2[nH]1	
< 4.52	6.68	O=C(NCC(=O)N(CCO)C1CCCCCCCCC1)c1cc2cc(Cl)ccc2[nH]1	
	6.17	CN(C(=O)CNC(=O)c1cc2cc(Cl)ccc2[nH]1)C1CC1	
	5.02	CN1CCC(N(C)C(=O)CNC(=O)c2cc3cc(Cl)ccc3[nH]2)C1 (stereo not drawn)	
< 4.52	7.92	O=C(NCC(=O)N(CCO)C1CCS(=O)(=O)CC1)c1cc2cc(Cl)ccc2[nH]1	
5.40	6.24	CN(CCO)C(=O)CNC(=O)c1cc2cc(Cl)ccc2[nH]1	
5.03	7.09	CCCCN(C(=O)CNC(=O)c1cc2cc(Cl)ccc2[nH]1)C1CCCC1	

pIC50 [1]	pIC50 [2]	Structure (SMILES)	minimal effective dose [3]
5.03	6.46	O=C(NCC(=O)N(C(CO)CO)C1CCCC1)c1cc2cc(Cl)ccc2[nH]1	
	5.80	CN(Cc1ccncc1)C(=O)CNC(=O)c1cc2cc(Cl)ccc2[nH]1	
6.12	7.38	O=C(NCC(=O)N(CCCO)C1CCCC1)c1cc2cc(Cl)ccc2[nH]1	> 10 mg/kg
	5.96	CC(C)OCCN(C(=O)CNC(=O)c1cc2cc(Cl)ccc2[nH]1)C1CCCC1	
5.34	6.70	O=C(NCC(=O)N(CCO)C1CC1)c1cc2cc(Cl)ccc2[nH]1	
	5.30	CN(C)CCCN(C(=O)CNC(=O)c1cc2cc(Cl)ccc2[nH]1)C1CCCC1	
5.89	7.80	CC(O)CN(C(=O)CNC(=O)c1cc2cc(Cl)ccc2[nH]1)C1CCCC1 (stereo not drawn)	
	5.34	NC(=O)CN(C(=O)CNC(=O)c1cc2cc(Cl)ccc2[nH]1)C1CCCC1	
	5.52	NCCCN(C(=O)CNC(=O)c1cc2cc(Cl)ccc2[nH]1)C1CCCC1	
	5.41	O=C(NCC(=O)N(CCCCO)C1CCCC1)c1cc2cc(Cl)ccc2[nH]1	
5.62	7.08	CC(O)(CO)CN(C(=O)CNC(=O)c1cc2cc(Cl)ccc2[nH]1)C1CCCC1 (stereo not drawn)	> 10 mg/kg
	6.47	CCCN(C(=O)CNC(=O)c1cc2cc(Cl)ccc2[nH]1)C1CCCC1	
4.92	7.49	O=C(NCC(=O)N(CCO)C1CCCCCCC1)c1cc2cc(Cl)ccc2[nH]1	
	5.82	CN(Cc1ccccn1)C(=O)CNC(=O)c1cc2cc(Cl)ccc2[nH]1	
	5.01	CN(C)CCN(C(=O)CNC(=O)c1cc2cc(Cl)ccc2[nH]1)C1CCCC1	
	6.17	CC(C)OCCCN(C(=O)CNC(=O)c1cc2cc(Cl)ccc2[nH]1)C1CCCC1	
	6.18	O=C(NCC(=O)N(C1CCCC1)C1CCCC1)c1cc2cc(Cl)ccc2[nH]1	
5.00	6.47	CN(C(=O)CNC(=O)c1cc2cc(Cl)ccc2[nH]1)c1ccccn1	
5.82	6.80	O=C(NCC(=O)N(CCO)CC1CC1)c1cc2cc(Cl)ccc2[nH]1	> 10 mg/kg
6.05	7.02	C=CCN(C(=O)CNC(=O)c1cc2cc(Cl)ccc2[nH]1)C1CCCC1	
6.12	6.85	N#CCCN(C(=O)CNC(=O)c1cc2cc(Cl)ccc2[nH]1)C1CCCC1	
< 5.00	6.59	O=C(O)CN(C(=O)CNC(=O)c1cc2cc(Cl)ccc2[nH]1)C1CCCC1	
5.77	6.48	CN(C(=O)CNC(=O)c1cc2cc(Cl)ccc2[nH]1)c1cccnc1	
	6.43	COCCCN(C(=O)CNC(=O)c1cc2cc(Cl)ccc2[nH]1)C1CCCC1	
5.74	7.26	O=C(NCC(=O)N(CCO)C1CCOC1)c1cc2cc(Cl)ccc2[nH]1 (stereo not drawn)	

pIC50 [1]	pIC50 [2]	Structure (SMILES)	minimal effective dose [3]
6.06	7.00	COCC(O)CN(C(=O)CNC(=O)c1cc2cc(Cl)ccc2[nH]1)C1CCCC1 (stereo not drawn)	
5.74	7.31	O=C(NCC(=O)N(CCO)C1CCc2ccccc21)c1cc2cc(Cl)ccc2[nH]1 (stereo not drawn)	
4.55	7.09	O=C(NCC(=O)N(CCO)C1CCCCCCCC1)c1cc2cc(Cl)ccc2[nH]1	
6.21	6.64	CC(C)CN(C)C(=O)CNC(=O)c1cc2cc(Cl)ccc2[nH]1	
	5.92	COCC(N)CN(C(=O)CNC(=O)c1cc2cc(Cl)ccc2[nH]1)C1CCCC1 (stereo not drawn)	
	6.17	CN(C(=O)CNC(=O)c1cc2cc(Cl)ccc2[nH]1)C(C)(C)C	
	5.08	CN(C(=O)CNC(=O)c1cc2cc(Cl)ccc2[nH]1)C1CCN(C=O)CC1	
5.85	6.82	CCCCN(C)C(=O)CNC(=O)c1cc2cc(Cl)ccc2[nH]1	
	5.72	CN(Cc1cccnc1)C(=O)CNC(=O)c1cc2cc(Cl)ccc2[nH]1	
	5.72	CN(CC(F)(F)F)C(=O)CNC(=O)c1cc2cc(Cl)ccc2[nH]1	
5.47	6.68	CC(C)N(CCO)C(=O)CNC(=O)c1cc2cc(Cl)ccc2[nH]1	> 10 mg/kg
< 5.00	6.26	CN(Cc1ccccc1)C(=O)CNC(=O)c1cc2cc(Cl)ccc2[nH]1	
5.17	6.54	CC(C)(C)N(CCO)C(=O)CNC(=O)c1cc2cc(Cl)ccc2[nH]1	
5.28	6.28	CCOC(=O)CN(C(=O)CNC(=O)c1cc2cc(Cl)ccc2[nH]1)C1CCCC1	
5.47	6.29	CN(C(=O)CNC(=O)c1cc2cc(Cl)ccc2[nH]1)C1CCOCC1	
5.08	6.29	NC(CO)CN(C(=O)CNC(=O)c1cc2cc(Cl)ccc2[nH]1)C1CCCC1 (stereo not drawn)	
	6.03	CC(C)OCC(O)CN(C(=O)CNC(=O)c1cc2cc(Cl)ccc2[nH]1)C1CCCC1 (stereo not drawn)	
6.39	6.68	CCN(C(=O)CNC(=O)c1cc2cc(Cl)ccc2[nH]1)C1CCCC1	
< 5.00	6.49	CN(C(=O)CNC(=O)c1cc2cc(Cl)ccc2[nH]1)C1CCCCCC1	
	5.89	O=C(NCC(=O)N(CCO)C1CCS(=O)(=O)C1)c1cc2cc(Cl)ccc2[nH]1 (stereo not drawn)	
4.89	6.39	CN(C)C(=O)CN(C(=O)CNC(=O)c1cc2cc(Cl)ccc2[nH]1)C1CCCC1	
5.64	7.52	O=C(NCC(=O)N(CCO)C1CCCCCC1)c1cc2cc(Cl)ccc2[nH]1	
5.82	6.59	O=C(NCC(=O)N(CCO)Cc1ccco1)c1cc2cc(Cl)ccc2[nH]1	
5.70	6.39	CN(C(=O)CNC(=O)c1cc2cc(Cl)ccc2[nH]1)C1CCS(=O)(=O)C1 (stereo not drawn)	
